Measurements taken from publication PMC3483416 (Archives of biochemistry and biophysics, 2012).
Like-named read-outs stand apart in the source and are kept apart here. No end group written: not given here.

Columns and labels:
full-length human BclXL = full-length human BclXL (Homo sapiens, UniProt Q07817); assay: ITC: binding of Bid_BH3 peptide to full-length BclXL at varying pH; conditions: for TΔS / ΔH / ΔG: 25 °C, ± SD, n at least 3; for TΔS: TΔS=ΔH-ΔG; for ΔG: ΔG=RTlnKd
Summary of the method: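 20-mer BH3 peptide (human Bid residues 81–100, gravimetric concentration) at 0.5–1 mM, titrated in 25 × 10 μl injections into 50 μM full-length human BclXL at 25 °C. Buffers 50 mM acetate pH 4, phosphate pH 6, Tris pH 8 or CAPS pH 10, each with 100 mM NaCl, 1 mM EDTA and 5 mM β-mercaptoethanol. Dilution heats subtracted. Kd and ΔH from a one-site fit; TΔS = ΔH − ΔG. Proton coupling assessed from buffer ionization-enthalpy dependence. ≥3 repeats.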

[1] = target: T1, Full-length human BclXL (residues 1-233) (human, UniProt Q07817-1 1-233); assay: ITC
[2] = target: T1, Full-length human BclXL (residues 1-233); assay: ITC; remark: listed apart in the source
[3] = target: T1, Full-length human BclXL (residues 1-233); assay: ITC; remark: listed apart in the source
[4] = target: T1, Full-length human BclXL (residues 1-233); assay: ITC; remark: listed apart in the source

T1 sequence (Q07817 whole entry, the tested form may be a part): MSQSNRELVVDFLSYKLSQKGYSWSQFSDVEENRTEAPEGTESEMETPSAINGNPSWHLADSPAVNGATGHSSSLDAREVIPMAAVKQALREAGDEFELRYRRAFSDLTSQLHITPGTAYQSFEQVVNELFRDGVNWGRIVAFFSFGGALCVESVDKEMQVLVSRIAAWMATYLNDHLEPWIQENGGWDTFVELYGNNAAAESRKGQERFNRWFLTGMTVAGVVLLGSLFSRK
Chain of full-length human BclXL (Q07817 whole entry, the tested form may be a part): as above

Molecule DIIRNIARHLAQVGDSMDRS [Bid_BH3 peptide] has a TΔS (full-length human BclXL; pH 4, acetate) of -2.15 ± 0.03 kcal/mol, a ΔH (full-length human BclXL; pH 4, acetate) of -9.09 ± 0.20 kcal/mol and a ΔG (full-length human BclXL; pH 4, acetate) of -6.94 ± 0.08 kcal/mol. For the same molecule, the “optimum pH of ligand binding” value (full-length human BclXL; pH 4-10) was “optimally occurs at pH 6”, the TΔS (full-length human BclXL; pH 6, phosphate) was -5.48 ± 0.15 kcal/mol and the ΔH (full-length human BclXL; pH 6, phosphate) was -13.66 ± 0.32 kcal/mol. For the same molecule, the ΔG (full-length human BclXL; pH 6, phosphate) was -8.17 ± 0.09 kcal/mol, the TΔS (full-length human BclXL; pH 8, Tris) was -11.58 ± 0.29 kcal/mol and the ΔH (full-length human BclXL; pH 8, Tris) was -18.39 ± 0.53 kcal/mol. The ΔG (full-length human BclXL; pH 8, Tris) was -6.80 ± 0.04 kcal/mol, the TΔS (full-length human BclXL; pH 10, CAPS) was -10.13 ± 0.31 kcal/mol and the ΔH (full-length human BclXL; pH 10, CAPS) was -16.54 ± 0.47 kcal/mol. For the same molecule, the ΔG (full-length human BclXL; pH 10, CAPS) was -6.40 ± 0.02 kcal/mol.

Work on DIIRNIARHLAQVGDSMDRS [Bid_BH3 peptide (20-mer spanning residues 81-100, the BH3 domain within human Bid)] yielded a Kd [1] of 8.3 µM, a dH [1] of -9.09 kcal/mol and a Kd [2] of 1.03 µM. It also gave a dH [2] of -13.7 kcal/mol, a Kd [3] of 20.5 µM and a dH [3] of -16.5 kcal/mol. For the same molecule, the Kd [4] was 10.4 µM and the dH [4] was -18.4 kcal/mol.
